Measurements gathered from unrelated publications.
Protocols differ between the studies behind these lines.
Target: Interleukin-1 receptor-associated kinase 3 (IRAK3, Homo sapiens, UniProt Q9Y616)
Sequence (Q9Y616 1-596, as in one of the studies): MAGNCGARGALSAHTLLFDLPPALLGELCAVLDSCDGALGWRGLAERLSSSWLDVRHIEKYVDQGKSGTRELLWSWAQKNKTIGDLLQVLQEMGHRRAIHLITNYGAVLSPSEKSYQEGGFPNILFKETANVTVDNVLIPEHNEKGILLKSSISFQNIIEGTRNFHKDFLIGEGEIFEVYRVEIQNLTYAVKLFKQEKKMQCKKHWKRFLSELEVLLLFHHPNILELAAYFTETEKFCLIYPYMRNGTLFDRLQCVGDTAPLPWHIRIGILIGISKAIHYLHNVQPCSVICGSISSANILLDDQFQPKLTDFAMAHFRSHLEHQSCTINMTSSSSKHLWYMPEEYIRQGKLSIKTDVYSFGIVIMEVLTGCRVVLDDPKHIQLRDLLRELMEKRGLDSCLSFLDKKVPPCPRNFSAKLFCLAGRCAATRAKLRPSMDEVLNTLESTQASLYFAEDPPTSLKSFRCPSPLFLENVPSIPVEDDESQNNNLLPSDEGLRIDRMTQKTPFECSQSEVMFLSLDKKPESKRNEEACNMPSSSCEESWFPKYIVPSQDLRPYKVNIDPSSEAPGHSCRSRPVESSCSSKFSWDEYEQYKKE

`N#Cc1ccc(Nc2ccc3[nH]c(=O)[nH]c3c2)c(Cl)c1` gave a remaining binding of 94% (cell-free assay; competition with immobilised ligand; 1 µM).
For `Cc1cnn2ncc(-c3ccnc(N(C)C)n3)c2c1`, the remaining binding was 70% (binding; 1 µM).
`CN(C(=O)c1ccccc1)c1cc(N(C)c2ccc3c(c2)CCc2ccc(C(=O)NCCN4CCOCC4)cc2C3=O)ccc1F` gave a remaining binding of 91% (cell-free assay; competition with immobilised ligand; 1 µM).
The remaining binding of `CCN1CCN(Cc2ccc(C(=O)Nc3ccc(C)c(Oc4ccc5c(c4)CC(=O)N5)c3)cc2C(F)(F)F)CC1` is reported as 100% (binding; competition with immobilised ligand; 1 µM).
With `CNC(=O)Nc1ccc2c(c1)CC[C@@]21OC(=O)N(CC(=O)N(Cc2ccc(F)cc2)[C@@H](C)C(F)(F)F)C1=O` the remaining binding was 95% (cell-free assay; competition with immobilised ligand; 1 µM).
For `c1cnn2ncc(-c3ccnc(N4CCC45COC5)n3)c2c1`, the remaining binding was 36% (binding; 1 µM).
For `O=C(NCc1ncc(C(F)(F)F)cc1Cl)c1ccc2c(c1)C1(CCS(=O)(=O)CC1)[C@H](C1CC1)N2S(=O)(=O)c1ccc(F)cc1`, the remaining binding was 99% (cell-free assay; competition with immobilised ligand; 1 µM).
`c1cncc(-c2cccc(Nc3nccc(NC4CCCCC4)n3)c2)c1` gave a remaining binding of 4.5% (binding; competition with immobilised ligand; 10 µM).
`O=C(Nc1c[nH]nc1C(=O)NC1CCNCC1)c1cc(F)cc(F)c1` has a remaining binding of 100% (binding; competition with immobilised ligand; 1 µM).
`C[C@H]1CCN(c2nccc(-c3cnn4ncccc34)n2)C1` gave a remaining binding of 52% (binding; 1 µM).
With `C=CC(=O)N1CCC(C(=O)NCC(=O)N2CCN(c3nc(-c4cnc(N)nc4C(F)F)nc(N4CCOCC4)n3)CC2)CC1` the remaining binding was 89% (binding; competition with immobilised ligand; 1 µM).
`CS(=O)(=O)N1CCCC(NC(=O)[C@H](CCC2CCCCC2)NC(=O)c2ccc(CNc3ncnc4c3nnn4-c3ccccc3)cc2)C1` (some centres unmarked) gave a remaining binding of 100% (cell-free assay; competition with immobilised ligand; 0.1 µM).
The remaining binding of `F[C@@H]1CCN(c2nccc(-c3cnn4ncccc34)n2)C1` is reported as 100% (binding; 1 µM).
`Cc1cnc(Nc2ccc(C(=O)N3CCC(N4CCCC4)CC3)cc2)nc1-c1cc2ccccc2s1` has a remaining binding of 5.3% (binding; competition with immobilised ligand; 1 µM).
`CN(CCCC(F)(F)F)c1nccc(-c2cnn3ncccc23)n1` has a remaining binding of 94% (binding; 1 µM).
For `O=C(NCCCN1CCOCC1)c1ccc(Nc2nccc(-c3cc4ccccc4s3)n2)cc1`, the remaining binding was 8.4% (binding; competition with immobilised ligand; 1 µM).
`C[C@H](NC(=O)c1cnc2n1[C@](C)(Cc1ccc(C#N)cc1)C(=O)N2c1cc(Cl)c(F)c(Cl)c1)C(=O)NC1(c2ccccn2)CC1` has a remaining binding of 100% (cell-free assay; competition with immobilised ligand; 1 µM).
For `O=C(c1ccc(Nc2ncc(Cl)c(-c3ccc(Cl)s3)n2)cc1)N1CCC(N2CCCC2)CC1`, the remaining binding was 1.6% (binding; competition with immobilised ligand; 1 µM).
`COc1ccnn2ncc(-c3ccnc(N(C)C)n3)c12` gave a remaining binding of 91% (binding; 1 µM).
With `CNC(=O)[C@@H]1CC[C@@H](n2c(-c3ccc4cnccc4c3)nc3ccc(C(=O)NCc4cccc(C(N)=O)c4)cc32)C1` the remaining binding was 97% (binding; competition with immobilised ligand; 1 µM).
